Measurements from different studies.
Lines come from different studies, so protocols differ.
Target: Protein kinase C iota type (PRKCI, Homo sapiens, UniProt P41743)
Sequence (P41743 1-596, as in one of the studies): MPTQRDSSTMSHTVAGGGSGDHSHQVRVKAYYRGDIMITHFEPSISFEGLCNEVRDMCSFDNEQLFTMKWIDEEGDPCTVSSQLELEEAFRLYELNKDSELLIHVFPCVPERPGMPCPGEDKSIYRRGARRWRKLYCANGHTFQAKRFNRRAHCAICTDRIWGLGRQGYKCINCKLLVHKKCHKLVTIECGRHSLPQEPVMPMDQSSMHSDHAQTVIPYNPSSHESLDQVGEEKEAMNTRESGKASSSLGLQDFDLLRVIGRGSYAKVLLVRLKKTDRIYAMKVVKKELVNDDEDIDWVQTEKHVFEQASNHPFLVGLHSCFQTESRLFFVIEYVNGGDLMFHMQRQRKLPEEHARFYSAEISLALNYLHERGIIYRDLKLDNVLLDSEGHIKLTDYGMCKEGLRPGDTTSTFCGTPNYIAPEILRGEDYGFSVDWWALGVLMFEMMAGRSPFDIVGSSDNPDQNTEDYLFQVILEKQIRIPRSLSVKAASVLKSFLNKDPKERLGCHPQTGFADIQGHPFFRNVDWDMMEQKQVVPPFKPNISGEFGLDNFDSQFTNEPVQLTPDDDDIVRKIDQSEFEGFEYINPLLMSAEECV

SMILES | assay | conditions | remaining binding
C[C@H]1CCN(c2nccc(-c3cnn4ncccc34)n2)C1 | binding | 1 µM | 59%
O=C(c1ccc(Nc2ncc(Cl)c(-c3cc4ccccc4s3)n2)cc1)N1CCC(N2CCCC2)CC1 | binding, competition with immobilised ligand | 1 µM | 72%
CNC(=O)[C@@H]1CC[C@@H](n2c(-c3ccc4cnccc4c3)nc3ccc(C(=O)NCc4cccc(C(N)=O)c4)cc32)C1 | binding, competition with immobilised ligand | 1 µM | 97%
O=C(O)[C@H]1[C@H](Cn2nnc3ccccc3c2=O)CC[C@@H]1C(=O)c1ccc(OCCC2CCOCC2)cc1 | cell-free assay, competition with immobilised ligand | 1 µM | 66%
CC1CCCN1c1nccc(-c2cnn3ncccc23)n1 (stereo not drawn) | binding | 1 µM | 100%
COc1ccc2c(c1)O[C@@H](c1ccc(OC)c(OC)c1)C[C@H]2NC(=O)C1(c2ccc3c(c2)OC(F)(F)O3)CC1 | cell-free assay, competition with immobilised ligand | 1 µM | 92%
F[C@@H]1CCN(c2nccc(-c3cnn4ncccc34)n2)C1 | binding | 1 µM | 100%
O=C(NCCCN1CCOCC1)c1ccc(Nc2nccc(-c3cc4ccccc4s3)n2)cc1 | binding, competition with immobilised ligand | 1 µM | 87%
C[C@@H]1CN(c2cc(-c3n[nH]c4ccc(OC5(C)CC5)cc34)ncn2)C[C@H](C)O1 | cell-free assay, competition with immobilised ligand | 0.1 µM | 80%
O=C(NCCCN1CCOCC1)c1ccc(Nc2ncc(Cl)c(-c3ccc(Cl)s3)n2)cc1 | binding, competition with immobilised ligand | 1 µM | 98%
CN([C@@H]1CCc2c(CC(=O)O)c3cc(S(C)(=O)=O)ccc3n2C1)S(=O)(=O)c1ccc(F)cc1 | cell-free assay, competition with immobilised ligand | 1 µM | 100%
O=C(NCC1CCOCC1)c1n[nH]cc1NC(=O)c1c(F)cccc1F | binding, competition with immobilised ligand | 1 µM | 73%
O=C(Nc1cccnn1)N1CC(C/C=C/c2cncc(Oc3ccc(C(F)(F)F)cn3)n2)C1 | cell-free assay, competition with immobilised ligand | 1 µM | 96%
CN(C)c1ncc(F)c(-c2cnn3ncccc23)n1 | binding | 1 µM | 100%
COc1cnc(Nc2cccc(S(N)(=O)=O)c2)nc1N1CCN(c2ccccc2)CC1 | binding, competition with immobilised ligand | 1 µM | 95%
COc1ccnn2ncc(-c3ccnc(N(C)C)n3)c12 | binding | 1 µM | 74%
C=CC(=O)N1CCC(C(=O)NCC(=O)N2CCN(c3nc(-c4cnc(N)nc4C(F)F)nc(N4CCOCC4)n3)CC2)CC1 | binding, competition with immobilised ligand | 1 µM | 95%
CN(C)c1ncnc(-c2ccc3nc(Nc4cc(CN5CCN(C(=O)CC(F)(F)F)CC5)ccn4)[nH]c3c2)c1Cl | cell-free assay, competition with immobilised ligand | 1 µM | 79%
CN(C)c1nccc(-c2cnc3ncccn23)n1 | binding | 1 µM | 72%
c1cncc(-c2cccc(Nc3nccc(NC4CCCCC4)n3)c2)c1 | binding, competition with immobilised ligand | 10 µM | 78%
Nc1ncc2c(n1)-c1c([nH]c3ccc(C#CC4CC4)cc13)CCCC2 | binding, competition with immobilised ligand | 1 µM | 89%
